Test results from ChEMBL document CHEMBL1134336, “Synthesis and SAR of a new series of COX-2-selective inhibitors: pyrazolo[1,5-a]pyrimidines” (J Med Chem, 2001).

Assays:
[1] = biological target: T1, Prostaglandin G/H synthase 2 (Homo sapiens) (UniProt P35354); experiment: Percentage inhibition of Prostaglandin G/H synthase 2 activity in human whole blood (HWB) at 10 uM; format: tissue-based
T1 sequence (whole entry): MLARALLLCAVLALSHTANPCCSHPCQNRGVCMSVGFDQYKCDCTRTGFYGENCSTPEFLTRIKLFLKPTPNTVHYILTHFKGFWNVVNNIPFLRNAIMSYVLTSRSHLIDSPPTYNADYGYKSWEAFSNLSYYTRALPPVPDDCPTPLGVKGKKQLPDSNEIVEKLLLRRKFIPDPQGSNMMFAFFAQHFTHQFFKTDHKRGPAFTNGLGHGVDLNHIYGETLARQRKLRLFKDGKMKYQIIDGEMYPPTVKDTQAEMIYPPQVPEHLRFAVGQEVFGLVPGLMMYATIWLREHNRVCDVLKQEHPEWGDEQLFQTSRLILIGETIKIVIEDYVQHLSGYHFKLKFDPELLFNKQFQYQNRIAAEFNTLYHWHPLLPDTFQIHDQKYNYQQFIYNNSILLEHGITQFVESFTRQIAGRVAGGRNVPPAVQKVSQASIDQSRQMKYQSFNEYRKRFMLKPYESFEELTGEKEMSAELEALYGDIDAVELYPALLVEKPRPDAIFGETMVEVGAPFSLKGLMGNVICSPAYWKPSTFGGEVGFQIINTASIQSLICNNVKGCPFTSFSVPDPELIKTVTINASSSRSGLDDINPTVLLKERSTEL
Summary of the method: (§1)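 COX-2: human whole blood stimulated with lipopolysaccharide 026:B6, 37 °C, 24 h, with aspirin (20 µg/mL) to block COX-1. PGE2 by enzyme immunoassay after centrifugation. Run in duplicate or repeated.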

[2] = biological target: T2, Prostaglandin G/H synthase 1 (Homo sapiens, UniProt P23219); experiment: Percentage of inhibition of Prostaglandin G/H synthase 1 activity in human whole blood (HWB) at 10 uM; format: tissue-based
Summary of the method: (§2)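 COX-1: human blood left to clot spontaneously 5 h at 37 °C, then A23187 (5 μM) 30 min further. Stopped at 0 °C with EGTA/MeOH; supernatant TXB2 by enzyme immunoassay. Run in duplicate or repeated.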

[3] = biological target: T1, Prostaglandin G/H synthase 2 (Homo sapiens); experiment: Percentage of inhibition of Prostaglandin G/H synthase 2 activity in human whole blood (HWB) at 1 uM; format: tissue-based; summary of the method: as §1
[4] = biological target: T2, Prostaglandin G/H synthase 1; format: cell-based, U-937
[5] = biological target: T2, Prostaglandin G/H synthase 1; experiment: Percentage of inhibition of Prostaglandin G/H synthase 1 activity in human whole blood (HWB) at 1 uM; format: tissue-based; summary of the method: as §2

T2 sequence (P23219 whole entry): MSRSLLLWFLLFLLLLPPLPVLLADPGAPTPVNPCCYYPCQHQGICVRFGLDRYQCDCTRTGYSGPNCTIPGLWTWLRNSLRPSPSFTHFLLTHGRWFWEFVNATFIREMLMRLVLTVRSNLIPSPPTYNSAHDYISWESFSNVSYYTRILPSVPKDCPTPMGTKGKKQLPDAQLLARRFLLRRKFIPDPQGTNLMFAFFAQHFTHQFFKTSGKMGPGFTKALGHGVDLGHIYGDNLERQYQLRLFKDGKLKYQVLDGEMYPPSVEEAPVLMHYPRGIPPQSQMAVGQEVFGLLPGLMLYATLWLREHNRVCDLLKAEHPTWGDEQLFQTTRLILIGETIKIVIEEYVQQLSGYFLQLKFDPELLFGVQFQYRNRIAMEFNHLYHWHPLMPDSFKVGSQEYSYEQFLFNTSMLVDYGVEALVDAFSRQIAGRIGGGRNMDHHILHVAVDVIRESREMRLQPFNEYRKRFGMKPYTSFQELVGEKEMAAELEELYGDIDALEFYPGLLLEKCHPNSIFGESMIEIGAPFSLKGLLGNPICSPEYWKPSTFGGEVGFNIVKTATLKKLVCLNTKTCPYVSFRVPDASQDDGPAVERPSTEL

| SMILES | inhibition [1] [%] | inhibition [2] [%] | inhibition [3] [%] | IC50 [4] [µM] | inhibition [5] [%] |
| --- | --- | --- | --- | --- | --- |
| Cc1ccc(-c2c(-c3ccc(S(C)(=O)=O)cc3)nn3c(C)c(C)cnc23)cc1 | 100 | 54.2 | 87.6 | – | – |
| CCCCc1cnnc2c(-c3ccc(F)cc3)c(-c3ccc(S(C)(=O)=O)cc3)nn12 | 89.7 | 69.8 | 0.9 | – | – |
| CCc1nnc2c(-c3ccc(F)cc3)c(-c3ccc(S(C)(=O)=O)cc3)nn2c1CC | 100 | 88.7 | 50.9 | – | – |
| Cc1ccn2c(-c3ccc(F)cc3)c(-c3ccc(S(C)(=O)=O)cc3)nc2n1 | 50.7 | 13.5 | – | – | – |
| Cc1cnc2c(-c3ccc(F)cc3F)c(-c3ccc(S(C)(=O)=O)cc3)nn2c1C | 100 | 80.8 | 61.1 | – | – |
| CS(=O)(=O)c1ccc(-c2nc3cccnn3c2-c2ccc(F)cc2)cc1 | 61.2 | 47 | – | – | – |
| Cc1cn2c(-c3ccc(F)cc3)c(-c3ccc(S(C)(=O)=O)cc3)nc2c(C)n1 | 82.4 | 0 | 0 | – | – |
| CCCc1c(C(=O)O)cnc2c(-c3ccc(F)cc3)c(-c3ccc(S(C)(=O)=O)cc3)nn12 | 0 | 7.4 | 31.9 | – | – |
| CS(=O)(=O)c1ccc(-c2nn3c4c(cnc3c2-c2ccc(F)cc2)CSC4)cc1 | 93.6 | 0 | 25 | – | – |
| Cc1cnc2c(-c3ccc(F)cc3)c(-c3ccc(S(C)(=O)=O)cc3)nn2c1 | – | 8.2 | – | > 10 | – |
| CCCc1cnnc2c(-c3ccc(F)cc3)c(-c3ccc(S(C)(=O)=O)cc3)nn12 | 100 | 29.3 | 43.9 | – | – |
| Cc1c(C(F)(F)F)cnc2c(-c3ccc(F)cc3)c(-c3ccc(S(C)(=O)=O)cc3)nn12 | 100 | 100 | 69 | – | 53.9 |
| Cc1ccn2c(-c3ccc(F)cc3)c(-c3ccc(S(C)(=O)=O)cc3)nc2c1C | 66.7 | 0 | 59.3 | – | – |
| CS(=O)(=O)c1ccc(-c2nc3cnccn3c2-c2ccc(F)cc2)cc1 | 42.5 | 6 | – | – | – |
| Cc1cnc2c(-c3ccc(F)cc3)c(-c3ccc(S(N)(=O)=O)cc3)nn2c1C | 99.1 | 22 | 22.5 | – | – |
| CS(=O)(=O)c1ccc(-c2nn3c4c(cnc3c2-c2ccc(F)cc2)CCCC4)cc1 | 100 | 40.4 | 57.7 | – | – |
| CS(=O)(=O)c1ccc(-c2nn3c(C(F)(F)F)ccnc3c2-c2ccc(F)cc2)cc1 | 90.6 | 0 | 3.5 | – | – |
| CCCc1ccnc2c(-c3ccc(F)cc3)c(-c3ccc(S(C)(=O)=O)cc3)nn12 | 56.1 | 37.3 | 32.2 | – | – |
| Cc1cnc2c(-c3ccc(F)cc3)c(-c3ccc(S(C)(=O)=O)cc3)nn2c1-c1ccccc1 | 12.3 | 0 | – | – | – |
| Cc1cnc2c(-c3ccc(F)c(F)c3)c(-c3ccc(S(N)(=O)=O)cc3)nn2c1C | 100 | 68.2 | 97.2 | – | – |
| CS(=O)(=O)c1ccc(-c2nn3c(-c4ccccc4)ccnc3c2-c2ccc(F)cc2)cc1 | 90.4 | 5.7 | 0 | – | – |
| CS(=O)(=O)c1ccc(-c2nc3cnccc3n2-c2ccc(F)cc2)cc1 | 21.3 | 34.3 | – | – | – |
| CS(=O)(=O)c1ccc(-c2nn3c4c(cnc3c2-c2ccc(F)cc2)CCC4)cc1 | 90.4 | 0 | 48.3 | – | – |
| CCCCc1nccn2c(-c3ccc(F)cc3)c(-c3ccc(S(C)(=O)=O)cc3)nc12 | 0 | 9.8 | – | – | – |
| Cc1cc2c(nc(-c3ccc(S(C)(=O)=O)cc3)n2-c2ccc(F)cc2)c(C)n1 | 4.3 | 0 | – | – | – |
| CS(=O)(=O)c1ccc(-c2nn3cccnc3c2-c2ccc(F)cc2)cc1 | 36.2 | 35 | – | > 10 | – |
| Cc1cnc2c(-c3ccc(F)c(F)c3)c(-c3ccc(S(C)(=O)=O)cc3)nn2c1C | 100 | 36.3 | 100 | – | – |
| CS(=O)(=O)c1ccc(-c2nn3c4c(cnc3c2-c2ccc(F)cc2)SCC4)cc1 | 90.7 | 7 | 14.8 | – | – |

More lines, now with the values ahead:

| inhibition [1] [%] | inhibition [2] [%] | inhibition [3] [%] | IC50 [4] [µM] | inhibition [5] [%] | SMILES |
| --- | --- | --- | --- | --- | --- |
| 56.3 | 8.3 | – | – | – | Cc1c(C(=O)O)cnc2c(-c3ccc(F)cc3)c(-c3ccc(S(C)(=O)=O)cc3)nn12 |
| 100 | 42.7 | 56.5 | – | – | Cc1cnc2c(-c3ccc(F)cc3)c(-c3ccc(S(C)(=O)=O)cc3)nn2c1CO |
| 84.6 | 7.3 | 4.4 | – | – | Cc1c(CF)cnc2c(-c3ccc(F)cc3)c(-c3ccc(S(C)(=O)=O)cc3)nn12 |
| 41 | 8 | – | – | – | CCOC(=O)c1cc(C)n2nc(-c3ccc(S(C)(=O)=O)cc3)c(-c3ccc(F)cc3)c2n1 |
| 100 | 71.1 | 60.8 | – | – | CC(=O)c1cnc2c(-c3ccc(F)cc3)c(-c3ccc(S(C)(=O)=O)cc3)nn2c1C |
| – | 61.3 | – | > 10 | – | Cc1nc2c(-c3ccc(F)cc3)c(-c3ccc(S(C)(=O)=O)cc3)nn2c(C)c1C |
| 0 | 0 | – | – | – | COc1cc(C)nc2c(-c3ccc(F)cc3)c(-c3ccc(S(C)(=O)=O)cc3)nn12 |
| 54.6 | 7.7 | – | – | – | CCCCc1nc(C)nc2c(-c3ccc(F)cc3)c(-c3ccc(S(C)(=O)=O)cc3)nn12 |
| 58.3 | 0 | 11 | – | – | CCCCc1cc(C)nc2c(-c3ccc(F)cc3)c(-c3ccc(S(C)(=O)=O)cc3)nn12 |
| – | 32.6 | – | > 10 | – | Cc1cn2nc(-c3ccc(S(C)(=O)=O)cc3)c(-c3ccc(F)cc3)c2nc1C |
| 95 | 18.7 | 17.9 | – | – | CCCc1c(C)nnc2c(-c3ccc(F)cc3)c(-c3ccc(S(C)(=O)=O)cc3)nn12 |
| – | 50.5 | – | > 10 | – | Cc1ccnc2c(-c3ccc(F)cc3)c(-c3ccc(S(C)(=O)=O)cc3)nn12 |
| 45.8 | 1.2 | – | – | – | Cc1nc2c(-c3ccc(F)cc3)c(-c3ccc(S(C)(=O)=O)cc3)nn2c(Cl)c1C |
| 14.3 | 32.5 | – | – | – | Cc1cc(Cl)n2nc(-c3ccc(S(C)(=O)=O)cc3)c(-c3ccc(F)cc3)c2n1 |
| 100 | 1.2 | 40.5 | – | – | Cc1nnc2c(-c3ccc(F)cc3)c(-c3ccc(S(C)(=O)=O)cc3)nn2c1C |
| 100 | 82.8 | 62.3 | – | – | CCc1c(C)cnc2c(-c3ccc(F)cc3)c(-c3ccc(S(C)(=O)=O)cc3)nn12 |
| 100 | 86.2 | 51.5 | – | 6.8 | CCCCc1cc(C)n2nc(-c3ccc(S(C)(=O)=O)cc3)c(-c3ccc(F)cc3)c2n1 |
| 57.2 | 2.5 | – | – | – | Cc1cc(C(F)(F)F)nc2c(-c3ccc(F)cc3)c(-c3ccc(S(C)(=O)=O)cc3)nn12 |
| 100 | 91.8 | 50.3 | – | 0 | CCc1cnc2c(-c3ccc(F)cc3)c(-c3ccc(S(C)(=O)=O)cc3)nn2c1C |
| – | 19 | – | > 10 | – | Cc1ccn2nc(-c3ccc(S(C)(=O)=O)cc3)c(-c3ccc(F)cc3)c2n1 |
| 24.6 | 33.5 | – | – | – | Cc1cc(C(=O)O)nc2c(-c3ccc(F)cc3)c(-c3ccc(S(C)(=O)=O)cc3)nn12 |
| 21.9 | 8.1 | – | – | – | Cc1cc(O)n2nc(-c3ccc(S(C)(=O)=O)cc3)c(-c3ccc(F)cc3)c2n1 |
| 100 | 0 | 37.3 | – | – | Cc1cnn2c(-c3ccc(F)cc3)c(-c3ccc(S(C)(=O)=O)cc3)nc2c1C |
| 100 | 61.9 | 74.9 | – | – | CCc1nnc2c(-c3ccc(F)cc3)c(-c3ccc(S(C)(=O)=O)cc3)nn2c1C |
| 90.3 | 4.75 | 18.1 | – | – | Cc1nc(C)n2nc(-c3ccc(S(C)(=O)=O)cc3)c(-c3ccc(F)cc3)c2n1 |
| 100 | 83.8 | 84.3 | – | 18.9 | Cc1c(Br)cnc2c(-c3ccc(F)cc3)c(-c3ccc(S(C)(=O)=O)cc3)nn12 |
| – | 8.3 | – | > 10 | – | Cc1cc(C)n2nc(-c3ccc(S(C)(=O)=O)cc3)c(-c3ccc(F)cc3)c2n1 |
